Experimental data published in paper PMC9673105 (Poultry Science, 2022).
Where two headings read alike, the source gives them in different places.

How the values were obtained:
[1] = cited from earlier work
human GALR2 = conditions: ref Kim et al., 2014, Cohen et al., 2020; cited from earlier work
GALR1 = conditions: ref Kim et al., 2014, cited from earlier work
human GALR3 = conditions: ref Kim et al., 2014, Cohen et al., 2020; cited from earlier work
zebrafish GALR2a = conditions: ref Kim et al., 2014, Cohen et al., 2020; cited from earlier work
Siberian sturgeon = conditions: ref Tian et al., 2020, cited from earlier work
[2] = tested on: luteinizing hormone (LH) release; conditions: ewe; ref Lomet et al., 2020; cited from earlier work
POMC = assay: Hypothalamic POMC mRNA; format: in vivo; conditions: chicken
Outline: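 3-wk-old male chicks, randomized into four groups (N ≥ 3), given test peptide intravenously at 10, 50 or 100 ng/g BW, or PBS as control. Hypothalami collected 6, 12 and 24 h post-injection. EvaGreen qRT-PCR with melting-curve and agarose-gel specificity checks. mRNA normalised to β-actin and expressed as fold of PBS group. One-way ANOVA with Dunnett's test.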

tilapia GALR2a = conditions: ref Kim et al., 2014, Cohen et al., 2020; cited from earlier work
zebrafish GALR2b = conditions: ref Kim et al., 2014, Cohen et al., 2020; cited from earlier work
[3] = tested on: hypothalamic neuropeptides; conditions: goldfish; ref Wong et al., 2013; cited from earlier work
Xenopus GALR2b = conditions: ref Kim et al., 2014, Cohen et al., 2020; cited from earlier work
Xenopus GALR3 = conditions: ref Kim et al., 2014, Cohen et al., 2020; cited from earlier work
[4] = tested on: hypothalamic neuropeptides; conditions: orange-spotted grouper; ref Li et al., 2016; cited from earlier work
goldfish = conditions: injection, ref Wong et al., 2013; cited from earlier work
tilapia GALR2b = conditions: ref Kim et al., 2014, Cohen et al., 2020; cited from earlier work
[5] = tested on: hypothalamic neuropeptides; conditions: mouse; ref Lv et al., 2020; cited from earlier work
[6] = tested on: hypothalamic neuropeptides; conditions: zebrafish; ref Zheng et al., 2017; cited from earlier work
mice = conditions: cited from earlier work
GALR2 = conditions: mouse; ref Lin et al., 2015; cited from earlier work

In the case of “SPX: Spexin, novel neuropeptide; mature peptide with 14 amino acid residues, of various species in cited literature”, the body weight ([1]; rodents with diet-induced obesity, ref Walewski et al., 2014) is listed as “lose weight”, the body weight ([1]; rodents, ref Kolodziejski et al., 2021) is listed as “weight loss” and the receptor activation (human GALR2) is listed as “could activate”. For the same substance, the receptor activation (GALR1; GALR1, Cohen et al., 2020) was “not GALR1”, the “activation of GALR1” value (GALR1) was “incompetent in activating GALR1” and the receptor activation (human GALR3) was “could activate”. The receptor activation (zebrafish GALR2a) was “could activate”, the feed consumption (Siberian sturgeon; injection) was “observably decreased” and the feeding (Siberian sturgeon; intraperitoneal (IP) injection) was “feeding inhibition”. The “basal and KISS-induced luteinizing hormone (LH) release” value [2] was “does not impact”, the “POMC mRNA level (in words)” value (POMC) was “failed to change the mRNA level of POMC” and the receptor activation (tilapia GALR2a) was “could activate”. For the same substance, the receptor activation (zebrafish GALR2b) was “could activate”, the POMC expression [3] was “could elevate POMC expression” and the receptor activation (Xenopus GALR2b) was “could activate”. The receptor activation (Xenopus GALR3) was “could activate”, the POMC expression [4] was “could elevate POMC expression” and the feed consumption (goldfish) was “observably decreased”. The receptor activation (tilapia GALR2b) was “could activate”, the “POMC mRNA level” value [5] was “failed to change the mRNA level of POMC” and the POMC expression [6] was “could elevate POMC expression”. For the same substance, the feeding (mice; intraperitoneal (IP) injection, ref Lv et al., 2020, Wong et al., 2021b) was “feeding inhibition”, the feed intake (mice; peripheral, ref Lv et al., 2020) was “suppresses feed intake” and the “bowel movement via SPX-dependent GALR2 activation” value (GALR2) was “could enhance bowel movement”.
